Measured values taken from ChEMBL document CHEMBL3272210, “Effect of the solvent-dependent conformational system of hydroxyureas on predicted vs. observed log P” (J Med Chem, 1977).

Tests used:
[1] = Octanol-water partition coefficient, log P of the compound after 72 hrs; type: physicochemical
Summary of the method: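 Known amounts (100 mg, 500 mg, 1.0 g) are shaken in equal volumes of 1-octanol and water pH 7.4 for 72 h, the optimal time. The aqueous layer is lyophilized, and the recovered compound is weighed and purity-checked. Values were cross-checked by colorimetry or UV for some compounds.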

Rattus norvegicus [2] = organism: Rattus norvegicus; test: Inhibition of rat hepatoma ribonucleotide reductase using ATP relative to hydroxyurea
Summary of the method: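 Same 32P-CDP reduction assay, 30 min, 37 °C, ATP 2.1 mM, aqueous inhibitor. Each determination includes hydroxyurea as positive control. ID50 (four levels, two trials each) is divided relative to that run's hydroxyurea ID50, and ratios are averaged across determinations.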

L1210 = test: Antitumor activity against mouse L1210 cells xenografted in host assessed as growth inhibition treated ip for 9 days; type: functional
Rattus norvegicus [3] = organism: Rattus norvegicus; test: Inhibition of rat hepatoma ribonucleotide reductase using ATP
Summary of the method: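 Partially purified rat Novikoff ascites hepatoma reductase (~0.2 mg) in pH 7 phosphate (8.3 mM) with 2.1 mM ATP, 4.2 mM MgAc2, Fe2+ (0.04 mM), 6.3 mM DTT, 1.0 μM rat thioredoxin and 0.17 mM 32P-CDP. Aqueous inhibitor is present before enzyme is added on ice, then 37 °C for 30 min. Perchloric acid stop, Dowex-50 product separation. Four concentrations, duplicate trials, ID50 by graphing/extrapolation.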

Rattus norvegicus [4] = organism: Rattus norvegicus; test: Inhibition of rat hepatoma ribonucleotide reductase using ATP and Me2SO solvent
Summary of the method: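 Rat Novikoff ascites hepatoma reductase, partially purified, assayed in 8.3 mM phosphate pH 7, 2.1 mM ATP, 4.2 mM MgAc2, 0.04 mM ferrous ammonium sulfate, 6.3 mM DTT, 1.0 μM thioredoxin, 0.17 mM 32P-CDP. Inhibitor is predissolved in DMSO and diluted to 1% DMSO final, then added on ice before enzyme, followed by 30 min at 37 °C. Dowex-50 readout. ID50 extrapolated from four concentrations tested in duplicate.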

Rattus norvegicus [5] = organism: Rattus norvegicus; test: Inhibition of rat hepatoma ribonucleotide reductase using ATP and Me2SO solvent relative to hydroxyurea

| logP at 72 h [1] | Ratio (Rattus norvegicus [2]) | ID50 (Rattus norvegicus [3]) | ID50 (Rattus norvegicus [4]) | Ratio (Rattus norvegicus [5]) | Compound | T/C (L1210) |
| --- | --- | --- | --- | --- | --- | --- |
| 0.2 | 19 | 800 µM |  |  | CC(C)NC(=O)NO | <125% |
| -0.76 |  |  |  |  | CCNC(=O)NO | 137% |
| -0.46 | 0.9 | 100 µM |  |  | CN(O)C(N)=O | 162% |
| -1.27 | 1 | 110 µM |  |  | NC(=O)NO [HYDROXYUREA] | 291% |
| 0.22 | 3.8 | 340 µM | 340 µM | 3.8 | CCCNC(=O)NO | 146% |

Second part, the compound before the results:

| Compound | logP at 72 h [1] | Ratio (Rattus norvegicus [2]) | ID50 (Rattus norvegicus [3]) | ID50 (Rattus norvegicus [4]) | Ratio (Rattus norvegicus [5]) | T/C (L1210) |
| --- | --- | --- | --- | --- | --- | --- |
| CCN(O)C(N)=O | -0.1 | 1.5 | 170 µM |  |  | 168% |
| CCCCNC(=O)NO | 0.32 | 6.8 |  | 750 µM |  |  |
| CC(C)(C)NC(=O)NO | 0.5 | 9.5 |  | 400 µM |  |  |
| O=C(NO)Nc1ccc(Cl)cc1 | 1.39 |  |  |  |  |  |
| O=C(NO)Nc1ccccc1 | 0.41 |  |  |  |  |  |
